# Most compounds without a hit are left out; they make up all but 3.7% or so of the library.
# Kir21 inh = Kir2.1 (mouse) channel inhibition | B-score at 10 µM | 0.85% of 310,000 active | AID 1672 | HEK293-Kir2.1, FluxOR thallium flux fluorescence; stronger effect = lower value | P35561;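 active means fluorescence ratio B-score at or below minus 3 SD of library scores, with starting-brightness B-score within 2 SD, cut at about -4.2 in these data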;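 further: channel flux triggered by added potassium and thallium sulfate stimulus; B-score of peak minus minimum fluorescence over baseline after thallium stimulus; more negative B-score means stronger Kir2.1 block with less thallium influx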
# KCNQ1 inh = human KCNQ1 channel inhibition; P51787; 1.3% of 310,000 active; B-score at 10 µM; CHO-K1 KCNQ1, FluxOR thallium flux fluorescence; stronger effect = higher value;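 active means compounds whose thallium flux B-score, printed positive for inhibition, exceeds three library SD while starting fluorescence stays within three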;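 further: channel opened by potassium depolarization with thallium stimulus after 20 min compound exposure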
# KCNK3 inh = human KCNK3 channel inhibition, primary screen; O14649; CHO-KCNK3 thallium flux, FluxOR fluorescence; stronger effect = lower value; B-score at 10 µM; 0.84% of 340,000 active; AID 602410;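 active means B-score under library mean minus 4 SD, starting fluorescence ratio at most library mean plus 5 SD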;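 further: more negative B-score means stronger inhibition of thallium flux through KCNK3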
# hERG rescue = shields human hERG channel from block by proarrhythmic agents. Q12809. CHO-hERG, FluxOR thallium flux, dofetilide IC70 present. activation (rescue from dofetilide block), less the hit threshold, % at 10 µM. 0.51% of 310,000 active. AID 1511;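 active means activation above the mean of controls blocked by dofetilide plus 5 SD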;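 further: thallium influx through hERG after potassium depolarization seen as dye fluorescence rise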
# KCNK9 block = inhibitors of human KCNK9 two-pore domain potassium channel; HEK293 KCNK9, FluxOR thallium flux fluorescence; stronger effect = lower value; Q9NPC2; AID 488922; B-score at 10 µM; 1.2% of 310,000 active;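 active means ratio B-score over 3 SD below the library mean, with starting fluorescence within 5 SD of its mean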;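 further: negative B-score means less thallium flux so channel inhibition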
# KCNQ1 pot = human KCNQ1 channel potentiation or activation. P51787. CHO-K1 KCNQ1, thallium flux FluxOR fluorescence; stronger effect = higher value. 0.35% of 310,000 active. B-score at 10 µM;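 active means fluorescence ratio B-score, a plate-corrected score, at least three library SD, with initial intensity B-score within 5 SD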
#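 assay system = KCNQ1-transfected CHO-K1 cells | medium = assay buffer with matched DMSO | probe or stimulus = depolarizing K+/Tl+ stimulus, K2SO4 and Tl2SO4 each 12.5 mM in 5x stock | dosing = single dose | incubation = dye 90 min, compound 20 min, room temperature | detection = kinetic FluxOR fluorescence, 10 s baseline plus 110 s post-stimulus | evaluation = ratio B score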
# An asterisk follows results filed as active; i = inactive; / = no result given.
SMILES,Kir21 inh,KCNQ1 inh,KCNK3 inh,hERG rescue,KCNK9 block,KCNQ1 pot
O=[N+]([O-])c1ccc(N(c2ccccc2)c2ccccc2)cc1,0.49,9*,i,-25,i,i
COc1ccc(NC2CCCN(C(=O)CCc3cccc(F)c3)C2)cc1 (configuration not stated),-2.3,i,i,-10,i,i
CCOC(=O)c1ccc(Oc2ccc(C(F)(F)F)cn2)cc1,2.3,i,i,-4,i,i
CCc1ccc(NC(=S)N(CCN(C)C)C(C)c2ccncc2)cc1 (configuration not stated),-0.86,i,i,-5,i,i
O=C(C1=C[C@@H](c2ccc(C(F)(F)F)cc2)C[C@@H](OCCCCO)O1)N1CCN(Cc2ccccc2)CC1,-1,i,i,-12,i,i
Cc1onc(-c2c(F)cccc2Cl)c1C(=O)c1ccc(F)cc1,-4.8*,i,i,-10,i,i
OC(CNCc1ccc(Cl)cc1)(c1ccccc1)c1ccc(F)cc1 (configuration not stated),-3.9,i,i,-18,-7.6*,i
COc1ccc(-c2csc(NC(=O)c3ccc(S(=O)(=O)N4CCc5ccccc5C4)cc3)n2)c(OC)c1,0.14,i,i,-6,i,i
O=C(COC(=O)C1(c2ccccc2F)CCCC1)NCc1cccs1,-6.8*,i,i,-6,i,i
C=CCn1c(O)c(N=NC(=S)Nc2cccc(C)c2)c2ccccc21,-0.98,i,i,19*,i,40*
CC(C)N1CCc2c(sc(NC(=O)c3ccc(S(=O)(=O)N4CCc5ccccc54)cc3)c2C(N)=O)C1,0.04,17*,i,-25,i,i
COc1ccccc1/C=C/CN1CCC(Oc2cc(C(=O)NC3CC3)ccc2OC)CC1,-0.65,i,i,-12,i,i
COc1ccc(N2CC(O)=C(c3nc(-c4ccc(F)cc4)cs3)C2=N)cc1OC,0.33,i,i,-9,i,i
CCCCN1C(=O)/C(=C/C=C2\N(C)c3ccccc3C2(C)C)SC1=S,-2.7,11*,/,-17,i,i
CCCCn1c(=N)n(CCOc2ccc(C)cc2)c2ccccc21,-4.6*,i,i,-11,i,i
CC(C)C(NC(=O)c1ccco1)C(=O)NCc1ccc(C(=O)O)cc1 (configuration not stated),0.97,i,i,-8,i,i
CCN(C(=O)CSc1nnc(-c2ccccc2Cl)n1N)c1c(N)n(Cc2ccccc2)c(=O)[nH]c1=O,/,/,i,/,/,/
Cc1ccc(S(=O)(=O)N2CCOCC2)cc1NC(=O)COC(=O)c1cccnc1Cl,0.17,i,i,35*,i,i
C=CCOC(=O)C1=C(C)N=C2SCCC(=O)N2C1c1ccc(OC(=O)c2ccco2)cc1 (configuration not stated),-5*,i,i,-5,i,i
Cc1cccc2cc3c(N)c(C(=O)Nc4ccc(N5CCOCC5)cc4)sc3nc12,-2.9,i,-11*,-1,i,i
C=CCn1c(O)c(N=NC(=O)c2ccccc2NS(=O)(=O)c2cccs2)c2ccccc21,0.04,i,i,-10,i,i
Cc1ccc(C(=O)COC(=O)c2cn3ccccc3n2)cc1,-1.5,i,i,-1,i,i
COC(=O)C1=C(COc2ccccc2)NC(=O)NC1c1ccc2ccccc2c1 (configuration not stated),-0.68,i,/,-3,i,i
Cc1cccn(Cc2c(F)cccc2Cl)c1=O,-2.8,i,i,-4,i,i
CCCN(CCC)Cc1c(C(=O)N/N=C/C(C)=C\c2ccco2)nnn1-c1nonc1N,0.08,i,i,-14,i,16*
SMILES,Kir21 inh,KCNQ1 inh,KCNK3 inh,hERG rescue,KCNK9 block,KCNQ1 pot
CN(C)CCCNC(=O)/C(=C\c1ccc(-c2ccc(Br)cc2)o1)NC(=O)c1ccccc1,-1.9,i,i,-18,i,i
O=C(O)CSc1nc2ccccc2[nH]1,1.1,i,i,8.4*,i,i
Cc1onc(-c2ccccc2Cl)c1C(=O)NCc1cccnc1,0.74,i,i,-6,i,i
Cc1ccc(C(=O)C(C)OC(=O)Cc2c[nH]c3ccccc23)cc1 (configuration not stated),-5.2*,i,i,-8,i,i
O=C(Nc1nc(-c2ccc(S(=O)(=O)N3CCCCCC3)cc2)cs1)c1cccs1,-3.2,i,i,-11,i,i
O=C(CCNc1ccc(Cl)cc1)c1cccs1,0.03,i,i,-6,i,i
CCN(CC(=O)Nc1c(F)cccc1F)C(=O)c1ccc(Cl)c(S(=O)(=O)N2CCCCC2)c1,-0.67,i,i,-1,i,i
Clc1ccc(Nc2ccc(Cl)nn2)cc1,0.7,i,i,5.9*,i,i
CCCNC(=O)c1ccc(C2SCC(=O)N2CCc2ccccc2)cc1 (configuration not stated),0.23,i,i,-3,i,i
COc1ccc(Cl)cc1NC(=S)NCCSc1ccc(C)cc1,-0.04,i,i,-8,-8.1*,i
CC(C)(C)n1nnnc1C(c1cccnc1)N(Cc1ccccc1)Cc1ccco1 (configuration not stated),-0.41,i,i,-8,i,i
CCCN(Cc1nnc(-c2ccccc2Cl)o1)C(=O)c1ccc(C)c(S(=O)(=O)N2CCOCC2)c1,-2.9,i,i,-6,i,i
C=CCn1c(=S)[nH]c2scc(-c3ccc(C)o3)c2c1=O,0.81,i,i,64*,i,99*
Cc1ccc(NC(=O)NCc2ccccn2)cc1,-2.9,i,i,9.3*,i,i
O=C1CSC(c2ccccc2F)N1c1cc(Cl)ccc1O (configuration not stated),-6*,i,i,-18,i,i
O=C(c1ccccc1)c1ccc2nc(-c3ccco3)c(-c3ccco3)nc2c1,-0.79,9*,i,-17,i,i
N#Cc1cc(C(=O)c2cc(F)ccc2O)cn(-c2nccs2)c1=O,-7.4,8*,i,-13,i,i
Cc1[nH]c2ccccc2c1/C=N/NC(=S)NCc1ccccc1,1.6,6*,i,-4,i,i
COCCN=C1N[C@@H](c2ccc(Br)cc2)C(C(=O)OC)=C(C)N1Cc1ccccc1,-6.8*,i,i,-15,i,i
CC(=O)NCCOC(=O)Nc1sc(=S)n(C)c1C,-2,8*,i,-8,i,i
CC(=O)Nc1nc(=O)c2ccccc2s1,-1.8,i,i,0,i,i
Cc1[nH]n(-c2ccc([N+](=O)[O-])cc2)c(=O)c1C=NCC1CCCO1 (configuration not stated),0.21,i,i,-1,i,i
CC1CCN(C(=S)NC(=O)c2cccc([N+](=O)[O-])c2)CC1,2,i,i,13*,i,9*

# Bioassay records from PubChem.
